Results published in ChEMBL document CHEMBL1126268, “Antimitotic agents. Chiral isomers of ethyl [5-amino-1,2-dihydro-3-(4-hydroxyphenyl)-2-methylpyrido[3,4-b]pyrazin-7 -yl]carbamate” (J Med Chem, 1992).

Assays:
[1] = system: P388; assay: The compound was tested in vivo for percent increase in life span against lymphocytic leukemia P388 in mice after intraperitoneal administration of 1 mg/kg dose; assay type: functional; settings: Mus musculus, P388, ip
Method in brief: (§1)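 Mice bearing lymphocytic leukemia P388. The reported value is the percent increase in life span at the highest nontoxic dose tested.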

[2] = system: L1210; assay: The compound was tested in vitro for mitotic inhibition against proliferation of cultured lymphoid leukemia L1210 cells; assay type: functional, Mus musculus
Method in brief: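 Cultured lymphoid leukemia L1210 cells exposed to agent for 12 h; mitotic index scored as cells in mitosis over total cells; value is the nanomolar concentration producing a mitotic index of 0.5.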

[3] = system: P388; assay: The compound was tested in vivo for percent increase in life span against lymphocytic leukemia P388 in mice after intraperitoneal administration of 30 mg/kg dose; assay type: functional; settings: Mus musculus, P388, ip; method in brief: as §1
[4] = system: L1210; assay: The compound was tested in vitro for cytotoxicity against proliferation of cultured lymphoid leukemia L1210 cells; assay type: functional, cell-based; settings: Mus musculus
Method in brief: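 Cultured lymphoid leukemia L1210 cells exposed to agent for 48 h; value is the nanomolar concentration giving 50% of control growth.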

[5] = system: P388; assay: The compound was tested in vivo for percent increase in life span against lymphocytic leukemia P388 in mice after intraperitoneal administration of 0.25 mg/kg dose; assay type: functional; settings: Mus musculus, P388, ip; method in brief: as §1
[6] = system: P388; assay: The compound was tested in vivo for percent increase in life span against lymphocytic leukemia P388 in mice after intraperitoneal administration of 0.22 mg/kg dose; assay type: functional; settings: Mus musculus, P388, ip; method in brief: as §1
[7] = system: P388; assay: The compound was tested in vivo for percent increase in life span against lymphocytic leukemia P388 in mice after intraperitoneal administration of 25 mg/kg dose; assay type: functional; settings: Mus musculus, P388, ip; method in brief: as §1
[8] = system: P388; assay: The compound was tested in vivo for percent increase in life span against lymphocytic leukemia P388 in mice after intraperitoneal administration of 0.5 mg/kg dose; assay type: functional; settings: Mus musculus, P388, ip; method in brief: as §1

Row | SMILES | ILS at 1 mg/kg [1] [%] | MI0.5 [2] [nM] | IC50 [4] [nM] | also measured
1 | CCOC(=O)Nc1cc2c(c(N)n1)N=C(c1ccc(OC)cc1)C(C)N2 (stereo not given) | 69 | 0.42 | – | –
2 | CCOC(=O)Nc1cc2c(c(N)n1)N=C(c1ccccc1)[C@@H](C)N2 | – | 27 | – | ILS at 30 mg/kg [3]: 88%
3 | CCOC(=O)Nc1cc2c(c(N)n1)N=C(c1ccc(OC(=O)NCCCl)cc1)C(C)N2 (stereo not given) | 90 | – | 0.043 | –
4 | CCCCNC(=O)Oc1ccc(C2=Nc3c(cc(NC(=O)OCC)nc3N)NC2C)cc1 (stereo not given) | – | – | 0.47 | ILS at 0.25 mg/kg [5]: 120%
5 | CCOC(=O)Nc1cc2c(c(NC(=O)NCCCl)n1)N=C(c1ccc(OC(=O)NCCCl)cc1)C(C)N2 (stereo not given) | – | – | 570 | –
6 | CCOC(=O)Nc1cc2c(c(N)n1)N=C(c1ccc(O)cc1)[C@H](C)N2 | – | 0.3 | 0.18 | ILS at 0.22 mg/kg [6]: 58%
7 | CCOC(=O)Nc1cc2c(c(N)n1)N=C(c1ccc(O)cc1)[C@@H](C)N2 | – | – | 32 | ILS at 25 mg/kg [7]: 77%
8 | CCOC(=O)Nc1cc2c(c(N)n1)N=C(c1ccc(OCc3ccccc3)cc1)C(C)N2 (stereo not given) | 120 | 30 | 7 | –
9 | CCOC(=O)Nc1cc2c(c(N)n1)N=C(c1ccc(O)cc1)C(C)N2 (racemic) | – | 0.47 | 0.22 | ILS at 0.5 mg/kg [8]: 55%
10 | CCOC(=O)Nc1cc2c(c(N)n1)N=C(c1ccccc1)C(C)N2 (racemic) | 71 | 0.58 | – | –
11 | CCOC(=O)Nc1cc2c(c(N)n1)N=C(c1ccccc1)[C@H](C)N2 [MIVOBULIN] | – | 0.14 | 0.09 | ILS at 0.5 mg/kg [8]: 64%
